From ChEMBL document CHEMBL1148722, “Discovery and optimization of p38 inhibitors via computer-assisted drug design” (J Med Chem, 2007)

Key:
Blood = assay: Inhibition of LPS-induced TNFalpha production in human whole blood; format: functional, tissue-based
How it was run: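 Fresh heparinized human whole blood was preincubated 30 min at 37 °C with serially diluted compound in type AB serum. It was then stimulated with E. coli LPS 0111:B4 (50 ng/mL final) for 5 h at 37 °C. Plasma TNFα was measured by ELISA, DELFIA or electrochemiluminescence against an on-plate standard curve. EC50 came from cross-plate duplicate 11-point curves fitted to a 4-parameter logistic, as the geometric mean over ≥3 donors.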

Mus musculus [1] = assay: Inhibition of LPS-induced TNFalpha production in BALB/c mouse at 10 mg/kg, po; format: functional
How it was run: (§1)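 Female Balb/c mice (~20 g) were gavaged with compound in cremophor about 30 min before i.v. LPS (E. coli 0111:B4, 1.0 µg/mouse) plus D-gal (50 mg/kg) in pyrogen-free saline. After 1 h, blood was taken by cardiac puncture under anaesthesia. Serum TNFα was measured by ELISA in duplicate, and compound level by HPLC.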

[2] = Clearance in Sprague-Dawley rat at 1 mg/kg, iv; format: ADME, organism-based; design: dose 1 mg/kg, route intravenous; details: in vivo
How it was run: (§2)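 Male Sprague-Dawley rats, fasted overnight with food returned about 4 h post-dose, three per group. One group got 1 mg/kg as a ~15 s i.v. push via femoral vein catheter at 1 mL/kg. The other got 10 mg/kg by oral gavage at 10 mL/kg. Plasma was analysed by noncompartmental pharmacokinetic methods.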

[3] = Cmax in Sprague-Dawley rat at 10 mg/kg, po; format: ADME, organism-based; design: dose 10 mg/kg, route oral; details: in vivo; how it was run: as §2
[4] = Bioavailability in Sprague-Dawley rat at 10 mg/kg, po; format: ADME, organism-based; details: in vivo; how it was run: as §2
[5] = biological target: Mitogen-activated protein kinase 9 (Homo sapiens, UniProt P45984); assay: Inhibition of JNK2
Mitogen-activated protein kinase 9, sequence (P45984 whole entry): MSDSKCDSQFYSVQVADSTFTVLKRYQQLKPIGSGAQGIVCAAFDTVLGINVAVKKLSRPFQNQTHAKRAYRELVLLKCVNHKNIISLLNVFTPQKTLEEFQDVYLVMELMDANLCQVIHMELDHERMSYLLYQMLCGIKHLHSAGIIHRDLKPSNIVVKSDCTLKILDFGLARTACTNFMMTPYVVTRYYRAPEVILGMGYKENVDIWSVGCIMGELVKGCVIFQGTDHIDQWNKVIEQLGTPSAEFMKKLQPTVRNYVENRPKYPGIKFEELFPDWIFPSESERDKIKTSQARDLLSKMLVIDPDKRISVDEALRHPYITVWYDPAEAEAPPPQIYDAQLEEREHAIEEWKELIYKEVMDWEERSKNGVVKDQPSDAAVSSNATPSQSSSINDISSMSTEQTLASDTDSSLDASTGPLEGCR

[6] = biological target: Tyrosine-protein kinase Lyn (Homo sapiens, UniProt P07948); assay: Inhibition of Lyn
Tyrosine-protein kinase Lyn, sequence (P07948 whole entry): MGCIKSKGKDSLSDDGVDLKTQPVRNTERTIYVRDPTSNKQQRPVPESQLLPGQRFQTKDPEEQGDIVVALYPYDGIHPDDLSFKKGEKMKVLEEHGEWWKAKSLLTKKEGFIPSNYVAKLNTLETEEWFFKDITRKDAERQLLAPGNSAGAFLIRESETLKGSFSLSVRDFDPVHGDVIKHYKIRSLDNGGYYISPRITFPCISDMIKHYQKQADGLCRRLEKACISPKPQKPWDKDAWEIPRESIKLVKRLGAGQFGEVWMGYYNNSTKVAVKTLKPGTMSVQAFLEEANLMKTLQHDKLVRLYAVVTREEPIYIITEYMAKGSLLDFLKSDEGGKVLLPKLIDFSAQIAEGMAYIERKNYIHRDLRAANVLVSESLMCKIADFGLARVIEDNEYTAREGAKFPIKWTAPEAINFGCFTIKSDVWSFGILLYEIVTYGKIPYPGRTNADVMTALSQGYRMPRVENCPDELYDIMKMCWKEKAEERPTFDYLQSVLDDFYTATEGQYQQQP

Mus musculus [7] = assay: Inhibition of LPS-induced TNFalpha production in BALB/c mouse at 3 mg/kg, po; format: functional; how it was run: as §1

SMILES: COc1c(NC(=O)c2cc3ccccc3s2)cc(C(C)(C)C)cc1NS(C)(=O)=O
- IC50 (Blood): > 10000 nM

SMILES: COc1c(NC(=O)c2cc3ccccc3[nH]2)cc(C(C)(C)C)cc1NS(C)(=O)=O
- IC50 (Blood): > 10000 nM

SMILES: COc1c(NC(=O)c2cc3c(NC(=O)c4cccnc4)cccc3s2)cc(C(C)(C)C)cc1NS(C)(=O)=O
- IC50 (Blood): > 10000 nM

SMILES: COc1c(NC(=O)c2cc3cccc(NC(=O)c4cccnc4)c3s2)cc(C(C)(C)C)cc1NS(C)(=O)=O
- IC50 (Blood): 1100 nM
- inhibition in vivo at 10 mg/kg (Mus musculus [1]): 60%
- clearance [2]: 19 mL/min/kg
- Cmax [3]: 5200 ng/mL
- bioavailability [4]: 57%

SMILES: COc1c(NC(=O)c2cc3cccc(NC(=O)c4cccnc4)c3n2C)cc(C(C)(C)C)cc1NS(C)(=O)=O
- IC50 (Blood): 3600 nM
- inhibition in vivo at 10 mg/kg (Mus musculus [1]): 60%
- clearance [2]: 3 mL/min/kg
- Cmax [3]: 9000 ng/mL
- bioavailability [4]: 90%

SMILES: CNc1ccc(C(=O)Nc2cccc3cc(C(=O)Nc4cc(C(C)(C)C)cc(NS(C)(=O)=O)c4OC)sc23)cn1
- IC50 (Blood): 1100 nM

SMILES: CNc1ccc(C(=O)Nc2cccc3cc(C(=O)Nc4cc(C(C)(C)C)cc(NS(C)(=O)=O)c4OC)n(C)c23)cn1
- IC50 (Blood): 500 nM

SMILES: COc1c(NC(=O)c2cc3cccc(NC(=O)c4ccc(NCCN(C)C)nc4)c3s2)cc(C(C)(C)C)cc1NS(C)(=O)=O
- IC50 (Blood): 650 nM

SMILES: COc1c(NC(=O)c2cc3cccc(NC(=O)c4ccc(NCCN5CCOCC5)nc4)c3n2C)cc(C(C)(C)C)cc1NS(C)(=O)=O
- IC50 (Blood): 250 nM

SMILES: COc1c(NC(=O)c2cc3cccc(NC(=O)c4ccc(NC5CC5)nc4)c3s2)cc(C(C)(C)C)cc1NS(C)(=O)=O
- IC50 (Blood): 180 nM
- IC50 [5]: 16 nM
- IC50 [6]: 230 nM
- inhibition in vivo at 10 mg/kg (Mus musculus [1]): 98%
- inhibition in vivo at 3 mg/kg (Mus musculus [7]): 80%
- clearance [2]: 4 mL/min/kg
- Cmax [3]: 2400 ng/mL
- bioavailability [4]: 51%

SMILES: COc1c(NC(=O)c2cc3cccc(NC(=O)c4ccc(NCC5CC5)nc4)c3s2)cc(C(C)(C)C)cc1NS(C)(=O)=O
- IC50 (Blood): 670 nM

SMILES: COc1c(NC(=O)Nc2ccc(OCCN3CCOCC3)c3ccccc23)cc(C(C)(C)C)cc1NS(C)(=O)=O
- IC50 (Blood): 1060 nM

SMILES: COc1c(NC(=O)Nc2cccc3ccccc23)cc(C(C)(C)C)cc1NS(C)(=O)=O
- IC50 (Blood): > 10000 nM

SMILES: COc1c(NC(=O)c2cc3cccc(NC(=O)c4ccc(N(C)C)nc4)c3s2)cc(C(C)(C)C)cc1NS(C)(=O)=O
- IC50 (Blood): 2200 nM

SMILES: COc1c(NC(=O)c2cc3ccccc3n2C)cc(C(C)(C)C)cc1NS(C)(=O)=O
- IC50 (Blood): > 10000 nM

SMILES: COc1c(NC(=O)c2cc3cccc(NC(=O)c4ccc(N)nc4)c3s2)cc(C(C)(C)C)cc1NS(C)(=O)=O
- IC50 (Blood): 430 nM

SMILES: COc1c(NC(=O)c2cc3ccccc3o2)cc(C(C)(C)C)cc1NS(C)(=O)=O
- IC50 (Blood): > 10000 nM

SMILES: COc1c(NC(=O)c2cc3cccc(NC(=O)c4ccc(NCCN(C)C)nc4)c3n2C)cc(C(C)(C)C)cc1NS(C)(=O)=O
- IC50 (Blood): 700 nM

SMILES: COc1c(NC(=O)c2cc3cccc(NC(=O)c4ccc(NC5CC5)nc4)c3n2C)cc(C(C)(C)C)cc1NS(C)(=O)=O
- IC50 (Blood): 140 nM
- inhibition in vivo at 10 mg/kg (Mus musculus [1]): 75%
- inhibition in vivo at 3 mg/kg (Mus musculus [7]): 60%
- clearance [2]: 5 mL/min/kg
- Cmax [3]: 14000 ng/mL
- bioavailability [4]: 51%

SMILES: COc1c(NC(=O)c2cc3cccc(NC(=O)c4ccc(NCC5CC5)nc4)c3n2C)cc(C(C)(C)C)cc1NS(C)(=O)=O
- IC50 (Blood): 150 nM

SMILES: COCCNc1ccc(C(=O)Nc2cccc3cc(C(=O)Nc4cc(C(C)(C)C)cc(NS(C)(=O)=O)c4OC)sc23)cn1
- IC50 (Blood): 130 nM

SMILES: COCCNc1ccc(C(=O)Nc2cccc3cc(C(=O)Nc4cc(C(C)(C)C)cc(NS(C)(=O)=O)c4OC)n(C)c23)cn1
- IC50 (Blood): 160 nM

SMILES: COc1c(NC(=O)c2cc3cccc(NC(=O)c4ccc(NCCN5CCOCC5)nc4)c3s2)cc(C(C)(C)C)cc1NS(C)(=O)=O
- IC50 (Blood): 550 nM

SMILES: Cc1ccc(-n2nc(C(C)(C)C)cc2NC(=O)Nc2ccc(OCCN3CCOCC3)c3ccccc23)cc1 [DORAMAPIMOD]
- inhibition in vivo at 10 mg/kg (Mus musculus [1]): 60%
- clearance [2]: 1.7 mL/min/kg
- Cmax [3]: 10900 ng/mL
- bioavailability [4]: 76%
